Measurements taken from ChEMBL document CHEMBL1687895, “Synthesis and anti-mycobacterial activity of novel amino alcohol derivatives” (Eur J Med Chem, 2011).
In brackets after ≈: the same amount, converted by molar mass.

What was measured:
[1] = Partition coefficient, log P of the compound; type: physicochemical; conditions: octanol/water
In short: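 Computed in silico from structure with an online molecular-property calculation server's logP method, not measured by experimental partitioning.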

[2] = tested on: Mycobacterium tuberculosis; assay: Antibacterial activity against Mycobacterium tuberculosis H37Rv ATCC 27294 after 24 hrs by alamar blue assay; type: functional; conditions: H37Rv ATCC 27294, 24 h
In short: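 Microplate Alamar Blue assay on M. tuberculosis ATCC 27294 in Middlebrook 7H9 broth, with compounds serially diluted on the plate (final 0.01–20.0). Water in the outer wells limited evaporation. Sealed plates were incubated at 37 C for five days, then a fresh 1:1 Alamar Blue/10% Tween 80 mix was added for 24 h. MIC is the lowest concentration preventing the blue-to-pink change.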

Compound | logP [1] | MIC [2] [µM]
CC(C)(C)OC(=O)N[C@@H](Cc1ccccc1)[C@H](O)CNCc1ccc2c(c1)OCO2 | 5.15 | 241 (≈ 99.9 µg/mL)
N[C@@H](Cc1ccccc1)[C@H](O)CNCc1ccc2c(c1)OCO2 | 1.41 | 318 (≈ 100 µg/mL)
CC(C)(C)OC(=O)N[C@@H](Cc1ccccc1)[C@H](O)CN(Cc1ccc2c(c1)OCO2)S(=O)(=O)c1ccc(Br)cc1 | 7.11 | > 500
COc1ccc(S(=O)(=O)N(Cc2ccc3c(c2)OCO3)C[C@@H](O)[C@H](Cc2ccccc2)NC(=O)OC(C)(C)C)cc1 | 6.36 | > 500
Cc1ccc(S(=O)(=O)N(Cc2ccc3c(c2)OCO3)C[C@@H](O)[C@H](Cc2ccccc2)NC(=O)OC(C)(C)C)cc1 | 6.75 | > 500
CC(C)(C)OC(=O)N[C@@H](Cc1ccccc1)[C@H](O)CN(Cc1ccc2c(c1)OCO2)S(=O)(=O)c1ccc(F)cc1 | 5.38 | > 500
CC(C)(C)OC(=O)N[C@@H](Cc1ccccc1)[C@H](O)CN(Cc1ccc2c(c1)OCO2)S(=O)(=O)c1ccc([N+](=O)[O-])cc1 | 6.26 | > 500
CC(C)(C)OC(=O)N[C@@H](Cc1ccccc1)[C@H](O)CN(Cc1ccc2c(c1)OCO2)S(=O)(=O)c1ccc(N)cc1 | 6.47 | > 500
N[C@@H](Cc1ccccc1)[C@H](O)CN(Cc1ccc2c(c1)OCO2)S(=O)(=O)c1ccc(Br)cc1 | 3.37 | 23.5 (≈ 12.5 µg/mL)
COc1ccc(S(=O)(=O)N(Cc2ccc3c(c2)OCO3)C[C@@H](O)[C@@H](N)Cc2ccccc2)cc1 | 2.62 | 51.6 (≈ 25 µg/mL)
Cc1ccc(S(=O)(=O)N(Cc2ccc3c(c2)OCO3)C[C@@H](O)[C@@H](N)Cc2ccccc2)cc1 | 3.01 | 106 (≈ 49.7 µg/mL)
N[C@@H](Cc1ccccc1)[C@H](O)CN(Cc1ccc2c(c1)OCO2)S(=O)(=O)c1ccc(F)cc1 | 1.64 | 211 (≈ 99.7 µg/mL)
N[C@@H](Cc1ccccc1)[C@H](O)CN(Cc1ccc2c(c1)OCO2)S(=O)(=O)c1ccc([N+](=O)[O-])cc1 | 2.52 | > 500
CC[C@@H](CO)NCCN[C@@H](CC)CO [ETHAMBUTOL] | 0.35 | 15.9 (≈ 3.25 µg/mL)
